The target of experiment [1] is Sodium channel protein type 9 subunit alpha (Homo sapiens, UniProt Q15858). The experiment in a line: Inhibition of human Nav1.7 expressed in HEK293 cells assessed as inward peak current by ion-works quattro patch clamp electrophysiology method. Format: cell-based.
In experiment [2] the target is Sodium channel protein type 5 subunit alpha (Homo sapiens, UniProt Q14524). Description: Inhibition of human Nav1.5 expressed in HEK293 cells assessed as inward peak current by ion-works quattro patch clamp electrophysiology method. Format: cell-based. The method, boiled down:
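Stable HEK293 line expressing human NaV1.5, recorded by population patch clamp on the IonWorks Quattro.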
(Patch clamp records ionic current or voltage across a cell membrane.)

Positions of bridges follow the written chain, without caps; N, C: chain ends. Non-standard residues stand in square brackets, D forms with d. Residues, ends and D or L forms follow the SMILES beside them. 1Nal = N[C@@H](Cc1cccc2ccccc12)C(=O)O

Sodium channel protein type 5 subunit alpha, sequence (Q14524 whole entry): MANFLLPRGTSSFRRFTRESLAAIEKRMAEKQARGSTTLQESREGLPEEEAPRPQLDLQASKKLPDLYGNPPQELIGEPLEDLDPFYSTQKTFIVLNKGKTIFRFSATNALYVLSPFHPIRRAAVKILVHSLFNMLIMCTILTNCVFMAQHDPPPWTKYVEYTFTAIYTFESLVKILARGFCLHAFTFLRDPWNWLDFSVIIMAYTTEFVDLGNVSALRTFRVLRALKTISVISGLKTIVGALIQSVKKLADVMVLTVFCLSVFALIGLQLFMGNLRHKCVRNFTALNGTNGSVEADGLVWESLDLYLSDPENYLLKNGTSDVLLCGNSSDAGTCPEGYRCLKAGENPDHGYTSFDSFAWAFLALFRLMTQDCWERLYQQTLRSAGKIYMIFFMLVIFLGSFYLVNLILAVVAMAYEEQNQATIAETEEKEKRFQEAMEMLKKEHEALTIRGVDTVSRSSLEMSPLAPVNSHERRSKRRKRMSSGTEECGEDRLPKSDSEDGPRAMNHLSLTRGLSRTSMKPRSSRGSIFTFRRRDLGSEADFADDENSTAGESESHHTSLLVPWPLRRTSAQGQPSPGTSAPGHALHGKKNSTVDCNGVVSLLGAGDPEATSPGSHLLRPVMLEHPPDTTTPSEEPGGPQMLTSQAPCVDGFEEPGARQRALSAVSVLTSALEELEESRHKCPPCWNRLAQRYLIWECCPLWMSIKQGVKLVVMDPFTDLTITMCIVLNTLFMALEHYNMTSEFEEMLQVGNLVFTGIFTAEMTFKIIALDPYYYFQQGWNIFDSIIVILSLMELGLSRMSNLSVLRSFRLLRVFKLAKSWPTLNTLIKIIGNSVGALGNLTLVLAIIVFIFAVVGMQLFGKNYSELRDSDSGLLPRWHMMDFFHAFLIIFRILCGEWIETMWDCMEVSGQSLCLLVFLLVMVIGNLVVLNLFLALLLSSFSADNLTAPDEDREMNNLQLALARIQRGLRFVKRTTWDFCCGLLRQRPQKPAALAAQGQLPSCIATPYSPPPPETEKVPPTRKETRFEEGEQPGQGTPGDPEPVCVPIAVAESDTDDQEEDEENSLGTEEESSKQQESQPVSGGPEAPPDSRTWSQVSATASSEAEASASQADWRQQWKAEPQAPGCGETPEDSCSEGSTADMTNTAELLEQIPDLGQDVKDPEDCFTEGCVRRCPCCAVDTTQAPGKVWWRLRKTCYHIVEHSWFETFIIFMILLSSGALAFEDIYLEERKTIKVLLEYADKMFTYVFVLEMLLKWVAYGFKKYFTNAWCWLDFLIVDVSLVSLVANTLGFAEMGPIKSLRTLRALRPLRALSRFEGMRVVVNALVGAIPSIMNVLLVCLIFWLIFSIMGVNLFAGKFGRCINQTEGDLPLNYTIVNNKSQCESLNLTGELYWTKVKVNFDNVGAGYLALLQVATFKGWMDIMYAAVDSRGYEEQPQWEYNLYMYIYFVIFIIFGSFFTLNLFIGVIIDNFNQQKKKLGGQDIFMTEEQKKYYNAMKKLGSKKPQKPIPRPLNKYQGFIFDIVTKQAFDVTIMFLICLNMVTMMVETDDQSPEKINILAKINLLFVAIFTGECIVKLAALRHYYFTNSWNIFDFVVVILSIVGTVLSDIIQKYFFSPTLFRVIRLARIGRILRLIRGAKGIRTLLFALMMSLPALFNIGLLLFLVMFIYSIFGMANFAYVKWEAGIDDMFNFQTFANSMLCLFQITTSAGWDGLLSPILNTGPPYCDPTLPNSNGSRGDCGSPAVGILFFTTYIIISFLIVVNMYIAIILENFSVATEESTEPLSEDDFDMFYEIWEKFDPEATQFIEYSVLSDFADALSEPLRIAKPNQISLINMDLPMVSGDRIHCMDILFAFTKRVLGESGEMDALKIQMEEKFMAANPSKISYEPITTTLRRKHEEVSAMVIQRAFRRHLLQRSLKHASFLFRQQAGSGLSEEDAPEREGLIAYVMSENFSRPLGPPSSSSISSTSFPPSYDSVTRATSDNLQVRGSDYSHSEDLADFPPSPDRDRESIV
Sodium channel protein type 9 subunit alpha, sequence (Q15858 whole entry): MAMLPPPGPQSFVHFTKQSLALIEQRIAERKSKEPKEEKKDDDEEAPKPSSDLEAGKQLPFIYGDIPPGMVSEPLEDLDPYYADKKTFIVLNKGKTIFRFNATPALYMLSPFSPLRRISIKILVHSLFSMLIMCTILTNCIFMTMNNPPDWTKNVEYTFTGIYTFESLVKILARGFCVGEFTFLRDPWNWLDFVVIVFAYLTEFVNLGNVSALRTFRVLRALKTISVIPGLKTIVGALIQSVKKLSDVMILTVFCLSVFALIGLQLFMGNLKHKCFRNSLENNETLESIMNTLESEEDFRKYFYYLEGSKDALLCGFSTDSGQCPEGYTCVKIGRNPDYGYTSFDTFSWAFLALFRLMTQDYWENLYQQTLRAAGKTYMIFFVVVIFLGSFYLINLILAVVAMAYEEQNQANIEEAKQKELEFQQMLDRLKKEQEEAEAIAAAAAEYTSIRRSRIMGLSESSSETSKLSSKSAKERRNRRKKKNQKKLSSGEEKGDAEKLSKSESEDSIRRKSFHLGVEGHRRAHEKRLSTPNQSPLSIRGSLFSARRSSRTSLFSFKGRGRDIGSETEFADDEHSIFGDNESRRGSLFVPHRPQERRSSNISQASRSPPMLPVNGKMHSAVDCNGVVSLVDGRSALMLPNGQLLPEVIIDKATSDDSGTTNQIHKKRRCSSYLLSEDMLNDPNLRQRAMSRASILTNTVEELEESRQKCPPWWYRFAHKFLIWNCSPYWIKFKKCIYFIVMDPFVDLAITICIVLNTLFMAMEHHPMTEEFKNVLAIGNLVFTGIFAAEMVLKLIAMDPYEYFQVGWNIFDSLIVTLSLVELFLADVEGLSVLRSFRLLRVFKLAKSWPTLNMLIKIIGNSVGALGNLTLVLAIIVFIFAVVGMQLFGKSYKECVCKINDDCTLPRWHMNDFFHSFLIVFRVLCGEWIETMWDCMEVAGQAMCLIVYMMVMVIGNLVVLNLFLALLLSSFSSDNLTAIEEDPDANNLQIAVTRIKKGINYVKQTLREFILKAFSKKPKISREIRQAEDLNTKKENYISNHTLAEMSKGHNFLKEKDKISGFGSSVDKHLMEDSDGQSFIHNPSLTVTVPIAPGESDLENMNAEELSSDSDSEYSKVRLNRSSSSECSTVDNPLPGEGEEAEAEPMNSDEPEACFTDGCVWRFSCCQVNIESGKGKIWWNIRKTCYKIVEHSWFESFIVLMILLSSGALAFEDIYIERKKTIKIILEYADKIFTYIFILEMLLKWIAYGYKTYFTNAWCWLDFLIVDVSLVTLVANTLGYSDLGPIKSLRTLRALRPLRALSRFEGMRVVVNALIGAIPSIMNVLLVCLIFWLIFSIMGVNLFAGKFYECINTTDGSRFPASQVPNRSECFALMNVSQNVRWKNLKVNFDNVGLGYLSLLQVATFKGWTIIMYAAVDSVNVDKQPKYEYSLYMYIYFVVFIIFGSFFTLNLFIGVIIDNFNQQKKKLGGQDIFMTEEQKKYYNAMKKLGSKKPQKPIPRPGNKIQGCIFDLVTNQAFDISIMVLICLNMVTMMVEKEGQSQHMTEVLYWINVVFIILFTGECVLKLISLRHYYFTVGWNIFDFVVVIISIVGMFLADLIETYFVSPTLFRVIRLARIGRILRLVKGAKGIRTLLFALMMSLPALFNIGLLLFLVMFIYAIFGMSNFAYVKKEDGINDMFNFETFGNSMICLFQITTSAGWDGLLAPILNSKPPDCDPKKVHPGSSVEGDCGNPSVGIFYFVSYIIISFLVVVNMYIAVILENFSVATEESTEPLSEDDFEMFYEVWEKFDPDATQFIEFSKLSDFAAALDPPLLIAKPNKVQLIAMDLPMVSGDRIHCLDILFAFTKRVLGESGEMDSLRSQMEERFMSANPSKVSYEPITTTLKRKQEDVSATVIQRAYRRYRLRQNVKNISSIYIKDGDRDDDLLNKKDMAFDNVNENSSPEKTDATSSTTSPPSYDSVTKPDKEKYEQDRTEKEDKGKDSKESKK

What is called IC50 is the midpoint of a concentration-inhibition curve. As to `CC[C@H](C)[C@@H]1NC(=O)[C@@H]2CSSC[C@@H]3NC(=O)[C@H](C(C)C)NC(=O)[C@H](CC(C)C)NC(=O)[C@H](CC(N)=O)NC(=O)[C@@H]4CCCN4C(=O)[C@H](CCCNC(=N)N)NC(=O)[C@H](CSSC[C@H](NC(=O)[C@@H](N)CC(=O)O)C(=O)N[C@@H](CC(C)C)C(=O)NCC(=O)N[C@@H](Cc4ccccc4)C(=O)N[C@@H](CCSC)C(=O)N[C@@H](CCCNC(=N)N)C(=O)N[C@@H](CCCCN)C(=O)N2)NC(=O)[C@H](CSSC[C@@H](C(=O)N[C@@H](Cc2c[nH]c4ccccc24)C(=O)N[C@@H](Cc2ccc(O)cc2)C(=O)N[C@H](C(=O)N[C@@H](Cc2ccccc2)C(N)=O)C(C)C)NC(=O)[C@H](Cc2c[nH]c4ccccc24)NC(=O)[C@H](CCCCN)NC(=O)[C@H](Cc2c[nH]cn2)NC(=O)[C@H]([C@@H](C)O)NC(=O)[C@H](CCCNC(=N)N)NC(=O)[C@H](CO)NC3=O)NC(=O)[C@H](CCCCN)NC(=O)[C@H](CC(=O)O)NC(=O)[C@H](CC(N)=O)NC(=O)[C@H](CC(=O)O)NC(=O)[C@@H]2CCCN2C1=O` (H-DCLGFMRKCIPDNDKCCRPNLVCSRTHKWCWYVF-NH2; disulfide 2-17, 9-23, 16-30), the figures for the half-maximal inhibitory concentration (IC50) in experiment [1] and in experiment [2] were > 4900 nM and > 5000 nM, respectively.

Consider `CC[C@H](C)[C@@H]1NC(=O)[C@@H]2CSSC[C@@H]3NC(=O)[C@H](C(C)C)NC(=O)[C@H](CC(C)C)NC(=O)[C@H](CC(N)=O)NC(=O)[C@@H]4CCCN4C(=O)[C@H](CCCNC(=N)N)NC(=O)[C@H](CSSC[C@H](NC(=O)[C@@H](N)CC(=O)O)C(=O)N[C@@H](CC(C)C)C(=O)NCC(=O)N[C@@H](Cc4ccccc4)C(=O)N[C@@H](CCSC)C(=O)N[C@@H](CCCNC(=N)N)C(=O)N[C@@H](CCCCN)C(=O)N2)NC(=O)[C@H](CSSC[C@@H](C(=O)N[C@@H](CCCCN)C(=O)N[C@@H](Cc2ccc(O)cc2)C(=O)N[C@H](C(=O)N[C@@H](Cc2ccccc2)C(N)=O)C(C)C)NC(=O)[C@H](Cc2c[nH]c4ccccc24)NC(=O)[C@H](CCCCN)NC(=O)[C@H](CCCNC(=N)N)NC(=O)[C@H]([C@@H](C)O)NC(=O)[C@H](CCCNC(=N)N)NC(=O)[C@H](CO)NC3=O)NC(=O)[C@H](CCCCN)NC(=O)[C@H](CC(=O)O)NC(=O)[C@H](CC(N)=O)NC(=O)[C@H](CC(=O)O)NC(=O)[C@@H]2CCCN2C1=O` (H-DCLGFMRKCIPDNDKCCRPNLVCSRTRKWCKYVF-NH2; disulfide 2-17, 9-23, 16-30), for which the half-inhibitory concentration (IC50) in experiment [1] was 450 nM; in experiment [2], > 5000 nM.

Consider `CC[C@H](C)[C@@H]1NC(=O)[C@@H]2CSSC[C@@H]3NC(=O)[C@H](C(C)C)NC(=O)[C@H](CC(C)C)NC(=O)[C@H](CC(N)=O)NC(=O)[C@@H]4CCCN4C(=O)[C@H](CCCNC(=N)N)NC(=O)[C@H](CSSC[C@H](NC(=O)[C@@H](N)CC(=O)O)C(=O)N[C@@H](CC(C)C)C(=O)NCC(=O)N[C@@H](Cc4ccccc4)C(=O)N[C@@H](CCSC)C(=O)N[C@@H](CCCNC(=N)N)C(=O)N[C@@H](CCCCN)C(=O)N2)NC(=O)[C@H](CSSC[C@@H](C(=O)N[C@@H](CCCCN)C(=O)N[C@@H](Cc2ccc(O)cc2)C(=O)N[C@H](C(=O)N[C@@H](Cc2ccccc2)C(N)=O)C(C)C)NC(=O)[C@H](Cc2c[nH]c4ccccc24)NC(=O)[C@H](CCCCN)NC(=O)[C@H](Cc2cccc4ccccc24)NC(=O)[C@H]([C@@H](C)O)NC(=O)[C@H](CCCNC(=N)N)NC(=O)[C@H](CO)NC3=O)NC(=O)[C@H](CCCCN)NC(=O)[C@H](CC(=O)O)NC(=O)[C@H](CC(N)=O)NC(=O)[C@H](CC(=O)O)NC(=O)[C@@H]2CCCN2C1=O` (H-DCLGFMRKCIPDNDKCCRPNLVCSRT[1Nal]KWCKYVF-NH2; disulfide 2-17, 9-23, 16-30), for which the 50% inhibitory concentration (IC50) amounted to 250 nM in experiment [1] and 900 nM in experiment [2].

Take `CC[C@H](C)[C@@H]1NC(=O)[C@@H]2CSSC[C@@H]3NC(=O)[C@H](C(C)C)NC(=O)[C@H](CC(C)C)NC(=O)[C@H](CC(N)=O)NC(=O)[C@@H]4CCCN4C(=O)[C@H](CCCNC(=N)N)NC(=O)[C@H](CSSC[C@H](NC(=O)[C@@H](N)CC(=O)O)C(=O)N[C@@H](CC(C)C)C(=O)NCC(=O)N[C@@H](Cc4ccccc4)C(=O)N[C@@H](CCSC)C(=O)N[C@@H](CCCNC(=N)N)C(=O)N[C@@H](CCCCN)C(=O)N2)NC(=O)[C@H](CSSC[C@@H](C(=O)N[C@@H](CCCCN)C(=O)N[C@@H](Cc2ccc(O)cc2)C(=O)N[C@H](C(=O)N[C@@H](Cc2ccccc2)C(N)=O)C(C)C)NC(=O)[C@H](Cc2c[nH]c4ccccc24)NC(=O)[C@H](CCCCN)NC(=O)[C@H](Cc2cnc[nH]2)NC(=O)[C@H](Cc2c[nH]c4ccccc24)NC(=O)[C@H](CCCNC(=N)N)NC(=O)[C@H](CO)NC3=O)NC(=O)[C@H](CCCCN)NC(=O)[C@H](CC(=O)O)NC(=O)[C@H](CC(N)=O)NC(=O)[C@H](CC(=O)O)NC(=O)[C@@H]2CCCN2C1=O` (H-DCLGFMRKCIPDNDKCCRPNLVCSRWHKWCKYVF-NH2; disulfide 2-17, 9-23, 16-30): the results for the concentration for half-maximal inhibition (IC50) in experiment [1] and in experiment [2] were 50 nM and 3600 nM, respectively.

As for `CC[C@H](C)[C@@H]1NC(=O)[C@@H]2CSSC[C@@H]3NC(=O)[C@H](C(C)C)NC(=O)[C@H](Cc4c[nH]c5ccccc45)NC(=O)[C@H](CC(N)=O)NC(=O)[C@@H]4CCCN4C(=O)[C@H](CCCNC(=N)N)NC(=O)[C@H](CSSC[C@H](NC(=O)[C@@H](N)CC(=O)O)C(=O)N[C@@H](CC(C)C)C(=O)NCC(=O)N[C@@H](Cc4ccccc4)C(=O)N[C@@H](CCSC)C(=O)N[C@@H](CCCNC(=N)N)C(=O)N[C@@H](CCCCN)C(=O)N2)NC(=O)[C@H](CSSC[C@@H](C(=O)N[C@@H](CCCCN)C(=O)N[C@@H](Cc2ccc(O)cc2)C(=O)N[C@H](C(=O)N[C@@H](Cc2ccccc2)C(N)=O)C(C)C)NC(=O)[C@H](Cc2c[nH]c4ccccc24)NC(=O)[C@H](CCCCN)NC(=O)[C@H](Cc2cnc[nH]2)NC(=O)[C@H]([C@@H](C)O)NC(=O)[C@H](CCCNC(=N)N)NC(=O)[C@H](CO)NC3=O)NC(=O)[C@H](CCCCN)NC(=O)[C@H](CC(=O)O)NC(=O)[C@H](CC(N)=O)NC(=O)[C@H](CC(=O)O)NC(=O)[C@@H]2CCCN2C1=O` (H-DCLGFMRKCIPDNDKCCRPNWVCSRTHKWCKYVF-NH2; disulfide 2-17, 9-23, 16-30), the results for the 50% inhibitory concentration (IC50) in experiment [1] and in experiment [2] were 110 nM and > 5000 nM, respectively.

Turning to `CC[C@H](C)[C@@H]1NC(=O)[C@@H]2CSSC[C@@H]3NC(=O)[C@H](C(C)C)NC(=O)[C@H](Cc4cccc5ccccc45)NC(=O)[C@H](CC(N)=O)NC(=O)[C@@H]4CCCN4C(=O)[C@H](CCCNC(=N)N)NC(=O)[C@H](CSSC[C@H](NC(=O)[C@@H](N)CC(=O)O)C(=O)N[C@@H](CC(C)C)C(=O)NCC(=O)N[C@@H](Cc4ccccc4)C(=O)N[C@@H](CCSC)C(=O)N[C@@H](CCCNC(=N)N)C(=O)N[C@@H](CCCCN)C(=O)N2)NC(=O)[C@H](CSSC[C@@H](C(=O)N[C@@H](CCCCN)C(=O)N[C@@H](Cc2ccc(O)cc2)C(=O)N[C@H](C(=O)N[C@@H](Cc2ccccc2)C(N)=O)C(C)C)NC(=O)[C@H](Cc2c[nH]c4ccccc24)NC(=O)[C@H](CCCCN)NC(=O)[C@H](Cc2c[nH]cn2)NC(=O)[C@H]([C@@H](C)O)NC(=O)[C@H](CCCNC(=N)N)NC(=O)[C@H](CO)NC3=O)NC(=O)[C@H](CCCCN)NC(=O)[C@H](CC(=O)O)NC(=O)[C@H](CC(N)=O)NC(=O)[C@H](CC(=O)O)NC(=O)[C@@H]2CCCN2C1=O` (H-DCLGFMRKCIPDNDKCCRPN[1Nal]VCSRTHKWCKYVF-NH2; disulfide 2-17, 9-23, 16-30), the IC50 in experiment [1] was 90 nM; in experiment [2] it was > 5000 nM.

For `CC[C@H](C)[C@@H]1NC(=O)[C@@H]2CSSC[C@@H]3NC(=O)[C@H](C(C)C)NC(=O)[C@H](CC(C)C)NC(=O)[C@H](Cc4c[nH]c5ccccc45)NC(=O)[C@@H]4CCCN4C(=O)[C@H](CCCNC(=N)N)NC(=O)[C@H](CSSC[C@H](NC(=O)[C@@H](N)CC(=O)O)C(=O)N[C@@H](CC(C)C)C(=O)NCC(=O)N[C@@H](Cc4ccccc4)C(=O)N[C@@H](CCSC)C(=O)N[C@@H](CCCNC(=N)N)C(=O)N[C@@H](CCCCN)C(=O)N2)NC(=O)[C@H](CSSC[C@@H](C(=O)N[C@@H](CCCCN)C(=O)N[C@@H](Cc2ccc(O)cc2)C(=O)N[C@H](C(=O)N[C@@H](Cc2ccccc2)C(N)=O)C(C)C)NC(=O)[C@H](Cc2c[nH]c4ccccc24)NC(=O)[C@H](CCCCN)NC(=O)[C@H](Cc2cnc[nH]2)NC(=O)[C@H]([C@@H](C)O)NC(=O)[C@H](CCCNC(=N)N)NC(=O)[C@H](CO)NC3=O)NC(=O)[C@H](CCCCN)NC(=O)[C@H](CC(=O)O)NC(=O)[C@H](CC(N)=O)NC(=O)[C@H](CC(=O)O)NC(=O)[C@@H]2CCCN2C1=O` (H-DCLGFMRKCIPDNDKCCRPWLVCSRTHKWCKYVF-NH2; disulfide 2-17, 9-23, 16-30), the IC50 in experiment [1] is 70 nM; in experiment [2], > 5000 nM.

As for `CC[C@H](C)[C@@H]1NC(=O)[C@@H]2CSSC[C@@H]3NC(=O)[C@H](C(C)C)NC(=O)[C@H](CC(C)C)NC(=O)[C@H](CC(N)=O)NC(=O)[C@@H]4CCCN4C(=O)[C@H](CCCNC(=N)N)NC(=O)[C@H](CSSC[C@H](NC(=O)[C@@H](N)CC(=O)O)C(=O)N[C@@H](CC(C)C)C(=O)NCC(=O)N[C@@H](Cc4ccccc4)C(=O)N[C@@H](CCSC)C(=O)N[C@@H](CCCNC(=N)N)C(=O)N[C@@H](CCCCN)C(=O)N2)NC(=O)[C@H](CSSC[C@@H](C(=O)N[C@@H](CCCCN)C(=O)N[C@@H](Cc2ccc(O)cc2)C(=O)N[C@H](C(=O)N[C@@H](Cc2ccccc2)C(N)=O)C(C)C)NC(=O)[C@H](Cc2c[nH]c4ccccc24)NC(=O)[C@H](CCCCN)NC(=O)[C@H](Cc2cnc[nH]2)NC(=O)[C@H]([C@@H](C)O)NC(=O)[C@H](CCCNC(=N)N)NC(=O)[C@H](CO)NC3=O)NC(=O)[C@H](CCCNC(=N)N)NC(=O)[C@H](CC(=O)O)NC(=O)[C@H](CC(N)=O)NC(=O)[C@H](CC(=O)O)NC(=O)[C@@H]2CCCN2C1=O` (H-DCLGFMRKCIPDNDRCCRPNLVCSRTHKWCKYVF-NH2; disulfide 2-17, 9-23, 16-30), the 50% inhibitory concentration (IC50) in experiment [1] was 220 nM; in experiment [2], > 5000 nM.

Values taken from ChEMBL document CHEMBL3797186, “Single Residue Substitutions That Confer Voltage-Gated Sodium Ion Channel Subtype Selectivity in the NaV1.7 Inhibitory Peptide GpTx-1” (J Med Chem, 2016).
